Results pooled from the literature.
Each line is one published result; the experiments were not run side by side.
Target: 3',5'-cyclic-AMP phosphodiesterase 4B (PDE4B, Homo sapiens, UniProt Q07343)
Effect on: enzyme activity
Mode: inhibitor

technique | measurement | value | SMILES
– | IC50 | 9e-05 µM | COc1ccc([C@@H]2CN(C(=O)[C@@H](O)CO)C[C@@]2(C)[C@@H](C)O)cc1OC1CN(c2ccc(C)cn2)C1
– | Ki | 6.31 µM | COc1ccc(C2=NN(C3CCCCCC3)C(=O)C3CC=CCC23)cc1-c1ccc(C(=O)N2CCC[C@@H]2C(N)=O)cc1 (mixture of isomers)
– | IC50 | 25.1 µM | CCn1c(-c2nc3ccc(C(=O)N4CCCC(N)C4)cc3n2C)cc2ccccc21 (centres unmarked)
– | IC50 | > 100 µM | CSc1ccc(/C=C2/C(C)=C(CC(=O)O)c3cc(F)ccc32)cc1
– | Ki | 2 µM | COc1ccc(C2=NN(C3CCCCCC3)C(=O)C3CC=CCC23)cc1-c1ccc(C(=O)N2CC[C@@H](O)C2)cc1 (mixture of isomers)
radiometric | IC50 | 0.089 µM | CC(C)CC(=O)c1ccc(OC(F)F)c(O[C@@H]2CCOC2)c1
– | IC50 | 6.31 µM | CCn1c(-c2nc3cc(C(=O)N4CCC[C@@H](N)C4)cc(OC)c3n2C)cc2cccnc21
– | IC50 | > 0.1 µM | CN1C(=O)c2c(nn(Cc3ccc(-c4cccc(F)n4)cc3)c2Nc2ccccc2)N2C1=N[C@@H]1CCC[C@@H]12
